Bioassay records: PubChem, Broad Institute
MITF TRPM1 HTS = activators of MITF-driven TRPM1 promoter reporter, primary screen, cell-based, SK-MEL-5, luciferase, single point. 300,000 compounds, 0.75% hits. activation, % at 12.5 µM. AID 588334, 2011. SK-MEL-5 TRPM1-promoter luciferase, 24 h; % of positive control, neutral wells = 0;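 active = mean activation of at least 80% with every replicate also reaching 80%; inconclusive = mean reaches 80% but some replicate falls short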;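 also: 0% = neutral control wells and 100% = parthenolide positive control wells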
SR-BI HDL uptake = inhibitors of SR-BI mediated HDL lipid uptake, primary screen, ldlA[mSR-BI] cells, fluorescence, single point; 320,000 compounds, 0.96% hits; inhibition, % at 12.5 µM; ldlA[mSR-BI] CHO cells, DiI-HDL uptake fluorescence, 3 h;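 active = mean replicate inhibition of at least 70% and a set share of replicates each scoring 70 or more; inconclusive = meets just one of the two criteria; inactive = fails both criteria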;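 also: 0% = median of neutral control wells and 100% = median of positive control wells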
Target sequence (Q61009 whole entry, looked up): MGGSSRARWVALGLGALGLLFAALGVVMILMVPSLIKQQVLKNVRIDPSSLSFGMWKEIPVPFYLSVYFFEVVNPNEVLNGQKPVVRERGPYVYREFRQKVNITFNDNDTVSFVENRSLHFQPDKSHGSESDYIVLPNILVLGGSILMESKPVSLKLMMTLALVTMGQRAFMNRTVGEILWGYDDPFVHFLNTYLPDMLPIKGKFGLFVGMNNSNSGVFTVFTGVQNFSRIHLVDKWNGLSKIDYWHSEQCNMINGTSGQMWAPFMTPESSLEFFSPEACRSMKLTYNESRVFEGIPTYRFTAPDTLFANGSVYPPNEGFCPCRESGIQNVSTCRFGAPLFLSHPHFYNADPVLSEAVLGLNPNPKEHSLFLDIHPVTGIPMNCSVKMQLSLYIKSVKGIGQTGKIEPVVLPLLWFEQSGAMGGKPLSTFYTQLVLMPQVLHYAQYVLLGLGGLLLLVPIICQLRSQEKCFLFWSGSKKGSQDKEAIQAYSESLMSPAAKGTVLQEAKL
HSF1 activator = HSF-1 activators, primary screen, NIH3T3-HGL cells, MG132 stress, luminescence, single point | AID 504408, 2011 | NIH3T3-HGL HSF-1 luciferase reporter, 8 h; 100% = twice DMSO control signal | 300,000 compounds, 1.7% hits | activation, % at 9 µM;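 active = mean replicate activation of at least 50% with a set share of replicates each reaching 50%; inconclusive = only one of those two conditions met; inactive = mean below 50% and too few replicates reaching it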;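 also: 0% = median of the neutral control wells and 100% = twice that signal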
SR-BI DiI-HDL act = activators of SR-BI mediated DiI-HDL uptake, primary screen, ldlA[mSR-BI] CHO cells, DiI fluorescence. 3 h; 100 = double the neutral-control signal. activation, % at 12.5 µM. 320,000 compounds, 0.096% hits. AID 504775, 2011;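 active = mean replicate activation of at least 60% and every replicate at or above 60%; inconclusive = mean or all-replicate condition met, but not both; inactive = mean below 60% and not all replicates reaching 60%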;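 also: 0% = median plate neutral-control signal and 100% = twice that signal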
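material = CHO ldlA[mSR-BI] cells | medium = Ham's F12 with 0.5% BSA, HEPES 25 mM, pH 7.4 | reagent = fluorescent DiI-HDL, 10 µg/mL final | compound dosing = single-point compound dose | incubation = 3 h, 37 °C | measured by = bottom-read fluorescence, 550/595 nm | measure = HDL uptake via cellular fluorescence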
Wnt bcat act = Wnt/beta-catenin pathway activators, primary screen, cell-based, plate reader, single point | Wnt/beta-catenin reporter cell assay, activator | activation, % at 9.35 µM | 300,000 compounds, 1.2% hits | AID 743398, 2014; in the data active = activation above about 30%, passing the limit was not always enough; inconclusive = no clear call, values can overlap the other calls;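 also: 0% = neutral control wells and 100% = positive control wells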
Starred values were filed as active, the others as inactive; ? = inconclusive; nt = no result shown; ! = a repeat was not active. Shown are actives, neighbours in structure and some others; about 3.6% of the full set was active somewhere.

SMILES	MITF TRPM1 HTS	SR-BI HDL uptake	HSF1 activator	SR-BI DiI-HDL act	Wnt bcat act
COc1ccc(-c2cc(=O)c3cc(C)ccc3[nH]2)cc1	107.2*	-7.9	12.1	7.9	45.0*
CN(C)S(=O)(=O)c1ccc(-c2csc(N/N=C/c3ccco3)n2)cc1	-71.9	nt	8.1	nt	-2.2
COc1ccccc1CN1CCN(Cc2nc(-c3cccs3)no2)CC1	15.1	nt	21.0	nt	6.6
CC(C)(C)NC(=O)C(c1ccc(F)cc1)N(Cc1ccco1)C(=O)c1csnn1 (stereo not given)	-7.1	-6.3	35.0	6.3	-6.8
CCc1nc2ccc(C(=O)NCCCN3CCCC3=O)cn2c1N(CC)Cc1cccc(Br)c1	nt	nt	nt	nt	-1.8
CC1CC(=O)N(CC(=O)NCc2ccc3c(c2)OCO3)c2ccccc2S1 (stereo not given)	1.8	-4.0	23.2	4.0	nt
COc1cccc(-c2cc(C(=O)Nc3nc4ccccc4s3)c3ccccc3n2)c1	0.4	88.3*	0.0	-88.3	nt
Cc1cc(=O)c2c(=O)[nH][nH]c2[nH]1	nt	nt	nt	nt	-4.0
CC1(O)C(c2ccccc2)=Nc2ccccc21 (stereo not given)	nt	nt	nt	nt	61.4*
CN1CCCCC(NC(=O)c2c(F)cccc2F)C1=O (stereo not given)	nt	nt	nt	nt	-5.0
COc1ccc(N)c2c1C(=O)c1ccccc1C2=O	10.5	18.3	54.3*	-18.3	nt
COc1ccc(NC(=O)COC(=O)CN2C(=O)C3CC=CCC3C2=O)c([N+](=O)[O-])c1 (stereo not given)	-7.6	-7.1	nt	7.1	40.2*
O=C(Nc1nc(-c2cc3ccccc3oc2=O)cs1)c1ccc(Br)o1	7.5	-2.3	65.7*	2.3	nt
COc1cc(NC(=O)c2ccc3c(c2)OCCO3)ccc1NC(=O)c1ccccc1Cl	-6.4	88.5*	5.9	-88.5	0.0
O=C(CCOc1ccccc1)N1CCN(c2ccc(O)cc2)CC1	10.1	1.2	12.6	-1.2	49.6*
CCCCCCN1C[C@H](n2cc(-c3ccc(F)cc3)nn2)[C@@H](O)C[C@@H]1c1ccc(Cl)cc1	nt	nt	nt	nt	-15.0
CC(NC(=O)c1ccccc1Br)c1ccc2c(c1)CCCC2 (stereo not given)	-1.3	-8.9	59.4*	8.9	nt
Cc1cc(C(=O)COc2cccc([N+](=O)[O-])c2)c(C)n1C1CC1	105.3*	42.4	nt	-42.4	-1.7
CCCSc1nsc(NC(=O)Nc2ccc(F)cc2F)n1	nt	13.8	68.4*	-13.8	16.1
COc1cccc(NC=C2C(=O)OC3(CCCCC3)OC2=O)c1	nt	4.6	58.8*	-4.6	1.1
CC12CN(C(=O)c3ccccc3Br)CC(C)(CN(C(=O)c3ccccc3Br)C1)C2=O	nt	-15.0	11.5	15.0	40.8*
Cc1ccc(C(=O)NNc2c3ccccc3nc3ccccc23)cc1	nt	96.7*	-12.8	-96.7	-11.0
O=[N+]([O-])c1cccc(CON=Cc2ccccc2O)c1	nt	nt	nt	nt	-0.8
CCOC(=O)c1sc(NC(=O)c2c(C)nn(Cc3ccccc3)c2C)cc1C	10.8	81.7*	nt	-81.7	-0.3
CCOc1ccc(NC(=O)n2ncc3c(C)cccc32)cc1	64.9	-12.6	11.3	12.6	23.3
SMILES	MITF TRPM1 HTS	SR-BI HDL uptake	HSF1 activator	SR-BI DiI-HDL act	Wnt bcat act
Cc1cccc(CS(=O)(=O)c2ncc(Cl)c(C(=O)Nc3c(C)cccc3C)n2)c1	-17.5	-5.1	481.7*	5.1	-2.2
CC1(C)CC(=O)C=C(c2ccc(-c3ccccc3)cc2)C1	142.0*	35.6	nt	-35.6	27.5
O=C(NCCCN1CCCC1=O)C(=O)NCC1OCCCN1S(=O)(=O)c1ccccc1 (stereo not given)	nt	nt	nt	nt	-1.6
O=S(=O)(NC1c2cccc3cccc(c23)C1N1CCNCC1)c1ccc(Cl)cc1 (stereo not given)	-19.3	-8.9	61.4*	8.9	9.9
O=C(N/N=C\c1ccc(-c2ccc([N+](=O)[O-])cc2)o1)c1ccc2c(c1)OCO2	10.9	14.7	20.9	-14.7	nt
COc1ccc(C(=O)Nc2nc(CC(=O)NCCc3ccccc3)cs2)cc1	35.1	41.9	9.9	-41.9	7.6
Brc1ccccc1-n1nnc(-c2nccs2)n1	90.8*	4.0	6.8	-4.0	45.1*
CCCCN(C=O)c1c(CC)nc2ccc(C(=O)NCCCn3ccnc3)cn12	nt	nt	nt	nt	-0.4
O=C1/C(=N\S(=O)(=O)c2cccs2)C([n+]2cccc(Cc3ccccc3)c2)=C([O-])c2ccccc21	nt	-3.2	139.1*	3.2	nt
COC(=O)C(Cc1ccc(O)cc1)NS(=O)(=O)Cc1ccccc1 (stereo not given)	nt	nt	nt	nt	-1.7
CCN(CC)C(=N)/C(C#N)=N/Nc1ccc(C)cc1	nt	0.1	57.1*	-0.1	28.9
CCOC(=O)C1CCN(CCC(=O)Nc2ccc(C)c(C)c2)CC1	9.6	4.0	nt	-4.0	45.8*
COc1cccc(-c2nnc(-c3ccc4ccccc4c3)o2)c1	55.7	-5.0	nt	5.0	51.1*
CCOC(=O)c1cccc(NC(=O)c2cc3ccccc3o2)c1	nt	10.2	3.6	-10.2	7.5
COc1cc(NC(=O)c2ccc3c(c2)OCO3)c2ncccc2c1	15.3	78.0*	-2.2	-78.0	nt
C[C@H](CO)NC(=O)c1nc[nH]c1C(=O)N[C@@H](C)c1ccccc1	nt	nt	nt	nt	-1.6
C/C(=N/Nc1nc(-c2ccc(Cl)cc2)cs1)c1cccs1	31.2	79.1*	-11.4	-79.1	-3.6
CCC(c1nnnn1CCc1ccccc1)N(Cc1ccco1)Cc1cc2cc(C)cc(C)c2[nH]c1=O (stereo not given)	-4.1	10.6	58.0*	-10.6	nt
C=CCOC(=O)C(C#N)c1nc2ccccc2nc1N1CCN(c2ccccc2OC)CC1 (stereo not given)	8.3	81.8*	0.5	-81.8	nt
CN(C)c1ccc(N=Nc2cccc(F)c2)cc1	48.8	7.6	-1.7	-7.6	51.8*
COc1ccc(CN2CCN(C(=O)c3ccc(S(=O)(=O)N4CCCCCC4)cc3)CC2)cc1F	-24.5	48.8	nt	-48.8	-3.1
O=C(O)c1[nH]c(-c2ccccc2)c2c1C(=O)N(C1CC1)C2=O	nt	nt	nt	nt	-1.5
COc1ccc(CN(CC2CCC(C(=O)O)CC2)C(=S)Nc2ccc(C)c(Cl)c2)cc1 (stereo not given)	14.1	-4.8	-14.4	4.8	-1.0
COC(=O)c1ccc2nc(-c3cccc(Br)c3)c(Cc3ccsc3)n2c1	nt	nt	nt	nt	0.3
O=C1NC[C@H](CCCCN2CCN(Cc3ccccc3)C(=O)C2=O)N(CCC2CCCCC2)C1=O	nt	nt	nt	nt	0.0
SMILES	MITF TRPM1 HTS	SR-BI HDL uptake	HSF1 activator	SR-BI DiI-HDL act	Wnt bcat act
O=C(Nc1ccc(Oc2cccnc2)cc1)C1CCCCN1Cc1ccc(CO)o1 (stereo not given)	-8.2	2.8	4.4	-2.8	-0.7
Cc1cc(C)nc(Nc2n[nH]c(-c3ccc(N)cc3)n2)n1	nt	-12.4	22.5	12.4	46.9*
Cc1nnc(SCC(=O)Nc2cc(-c3cc(C)c(C)cc3C)nn2-c2ccccc2)s1	4.7	30.5	5.8	-30.5	6.7
CCN(C(=O)c1cc2c(=O)[nH]c3ccc(C)cc3c2s1)c1ccccc1F	3.7	5.3	57.9*	-5.3	-4.3
CC(=O)c1ccc(C(=O)NC2CCCN(Cc3ccccc3F)C2)s1 (stereo not given)	-9.8	11.4	2.1	-11.4	1.4
Cc1cccc(C)c1N1CCN(S(=O)(=O)c2ccc(F)cc2)CC1	14.6	-41.5	55.3*	41.5	0.8
CCC(=O)Nc1nc(-c2ccccc2)ns1	nt	38.3	17.3	-38.3	nt
O=C(CCCOc1ccccc1)N1CCN(c2ccccc2)CC1	56.8	-12.9	24.0	12.9	nt
O=C1CSC(c2cccnc2)N1Cc1ccc(Cl)cc1 (stereo not given)	10.4	-7.8	17.6	7.8	35.3*
